A short description of series [1]: Drug level in mouse plasma at 50 mg/kg, po administered as single dose via gavage measured at 8 hrs post dose by liquid chromatography/tandem mass spectrometric analysis. In kind it is ADME, organism-based. The method in brief:
(§1)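 Single 50 mg/kg oral dose in DMSO (5%), Tween 80 (7%), EtOH (3%) in 0.9% saline; groups of three mice killed at 1, 4, 8 and 24 h. Plasma separated by brief centrifugation; brain homogenised in acetonitrile; both assayed by LC-MS/MS, brain values corrected for 3% v/w blood content. Mean ± SEM of 3 mice; plasma LLQ 0.010 μM.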

Series [2] is described as follows: Drug level in Swiss-Webster mouse plasma infected with Trypanosoma brucei rhodesiense STIB900 at 50 mg/kg, po bid administered via gavage for 4 days starting from 2 days post infection measured at 6 hrs post last dose. In kind it is ADME, organism-based. The method in brief:
(§2)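 Female Swiss-Webster mice (ND4 outbred, 6−8 weeks), groups of five, infected day 0 with 1 × 10^4 T. b. rhodesiense STIB900; 50 mg/kg oral gavage every 12 h days 2−5 (eight doses) in 200 μL DMSO 5%, Tween 80 7%, EtOH 3% in 0.9% saline. Tail blood from 3 mice before dose 7, then 1 and 6 h post-dose, spotted on cards, LC-MS/MS.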

The subject of series [3] is Plasma. Put plainly: Drug level in Swiss-Webster mouse plasma infected with Trypanosoma brucei rhodesiense STIB900 at 50 mg/kg, po bid administered via gavage for 4 days starting from 2 days post infection measured on day 3 prior to dose 7. It counts as ADME, organism-based. Particulars: in vivo. The method in brief: as §2
The nature of series [4]: Drug level in mouse brain at 50 mg/kg, po administered as single dose via gavage measured at 1 hr post dose by liquid chromatography/tandem mass spectrometric analysis. In kind it is ADME, organism-based. Particulars: read-out: Drug uptake. The gist of the method:
as §1

Series [5] can be described thus: AUC (0 to infinity) in mouse brain at 50 mg/kg, po administered as single dose via gavage by liquid chromatography/tandem mass spectrometric analysis. It counts as ADME, organism-based. Details: dose 50 mg/kg, time infinity, route oral. The gist of the method:
(§3)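 Time course after a single 50 mg/kg oral dose in 5% DMSO/7% Tween 80/3% EtOH in 0.9% saline. Mice are sacrificed in groups of three at 1, 4, 8 and 24 h. Plasma is separated by centrifugation and brain homogenized in acetonitrile, both measured by LC-MS/MS. Brain values are corrected for 3% v/w blood. Lower limit of quantitation 0.010 μM. Values are means ± SEM.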

The nature of series [6]: Cmax in mouse brain at 50 mg/kg, po administered as single dose via gavage by liquid chromatography/tandem mass spectrometric analysis. In kind it is ADME, organism-based. Details: dose 50 mg/kg, route oral. The gist of the method: as §3
Series [7] in a line: Drug level in mouse brain at 50 mg/kg, po administered as single dose via gavage measured at 24 hrs post dose by liquid chromatography/tandem mass spectrometric analysis. Particulars: read-out: Drug uptake. In kind it is ADME, organism-based. The gist of the method: as §1
Series [8] in a line: AUC (0 to infinity) in mouse plasma at 50 mg/kg, po administered as single dose via gavage by liquid chromatography/tandem mass spectrometric analysis. In kind it is ADME, organism-based. Details: dose 50 mg/kg, time infinity, route oral. The gist of the method: as §3
The nature of series [9]: Selectivity index, ratio of EC50 for human CRL8155 cells to EC50 for Trypanosoma brucei brucei BF427. In kind it is toxicity. Particulars: read-out: Ratio EC50.
Series [10] relates to Plasma. The series is described as follows: Drug level in Swiss-Webster mouse plasma infected with Trypanosoma brucei brucei TREU667 at 50 mg/kg, po bid administered via gavage for 10 days starting from 21 days post infection measured on day 7 prior to dose 15. It counts as ADME, organism-based. Particulars: in vivo. The gist of the method: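 Groups of five mice given 1 × 10^4 T. b. brucei TREU667 on day 0; from day 21, 50 mg/kg oral gavage every 12 h for 10 d (20 doses) in 200 μL Phosal 53 MCT (60%), PEG400 (30%), EtOH (10%). Tail blood drawn from 3 mice before dose 15 and 1 and 6 h after it, spotted on cards, LC-MS/MS.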

Series [11] is described as follows: Drug level in mouse plasma at 50 mg/kg, po administered as single dose via gavage measured at 4 hrs post dose by liquid chromatography/tandem mass spectrometric analysis. In kind it is ADME, organism-based. The method in brief:
as §1

Series [12] is described as follows: Drug level in mouse plasma at 5 mg/kg, ip administered as single dose measured at 1 hr post dose by liquid chromatography/tandem mass spectrometric analysis. In kind it is ADME, organism-based. The method in brief:
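Single ip dose of 5 mg/kg in 5% DMSO/7% Tween 80/3% EtOH in 0.9% saline, three mice per compound (six for one compound). At 1 h, plasma is separated by centrifugation and brain homogenized in acetonitrile. Both are quantified by LC-MS/MS, with brain corrected for 3% v/w blood. Brain/plasma ratio is reported as mean ± SEM.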

Series [13] in a line: Stability in human liver microsomes assessed as compound remaining at 1.5 uM in presence of NADPH measured after 60 mins by liquid chromatography/tandem mass spectrometric analysis. It counts as ADME, microsome. Particulars: read-out: Stability. The method in brief: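 Pooled liver microsomes (0.5 mg/mL) are preincubated 5 min at 37 °C in 0.16 M KH2PO4 with 1 mM NADPH, then test compound is added at 1.5 μM. Aliquots are quenched with 4 volumes of acetonitrile at 0, 5, 10, 15, 30 and 60 min and analyzed by LC-MS/MS. Percent remaining at 5 or 60 min is given when t1/2 is outside the 5–60 min range. Controls: testosterone, dextromethorphan.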

Series [14] is described as follows: Drug level in Swiss-Webster mouse plasma infected with Trypanosoma brucei brucei TREU667 at 50 mg/kg, po bid administered via gavage for 10 days starting from 21 days post infection measured at 1 hr post last dose. It counts as ADME, organism-based.
Series [15] is described as follows: AUC (0 to infinity) in mouse at 50 mg/kg, po administered as single dose via gavage as 0.5% methylcellulose cP400/0.5% Tween 80 formulation by liquid chromatography/tandem mass spectrometric analysis. In kind it is ADME, organism-based. Details: dose 50 mg/kg, route oral, time infinity. Particulars: in vivo. The method in brief:
(§4)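 Single oral gavage dose of 50 mg/kg to groups of three mice, vehicle as in the line. Tail blood of 40 μL is taken into heparinized capillaries at time points out to as much as 32 h. It is spotted on dried-blood cards and quantified by LC-MS/MS. Values are means ± SEM of three mice.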

Series [16] in a line: AUC (0 to infinity) in mouse at 50 mg/kg, po administered as single dose via gavage as 60% phosal 53 MCT/30% PEG400/10% EtOH formulation by liquid chromatography/tandem mass spectrometric analysis. Particulars: in vivo. Details: dose 50 mg/kg, time infinity, route oral. In kind it is ADME, organism-based. The gist of the method: as §4
The subject of a further series is HepG2. The series is described as follows: Cytotoxicity against human HepG2 cells assessed as growth inhibition after 48 hrs by Alamar blue assay. It counts as cell-based. Particulars: Homo sapiens, HepG2, 48 h. The gist of the method: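 CRL-8155 lymphoblasts or HepG2 hepatocellular carcinoma cells are exposed 48 h to serial compound dilutions in quadruplicate. Growth is read with Alamar Blue, and 50% and 90% inhibitory concentrations come from nonlinear regression. Quinacrine is the control.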
(Resazurin is reduced to fluorescent resorufin, in cell work by metabolically active cells.)

Series [17] is described as follows: Selectivity index, ratio of EC50 for human HepG2 cells to EC50 for Trypanosoma brucei brucei BF427. It counts as toxicity. Particulars: read-out: Ratio EC50.
A short description of series [18]: Drug level in Swiss-Webster mouse plasma infected with Trypanosoma brucei brucei TREU667 at 50 mg/kg, po bid administered via gavage for 10 days starting from 21 days post infection measured at 6 hrs post last dose. In kind it is ADME, organism-based.
Series [19] can be described thus: Drug level in mouse plasma at 50 mg/kg, po administered as single dose via gavage measured at 1 hr post dose by liquid chromatography/tandem mass spectrometric analysis. In kind it is ADME, organism-based. The gist of the method:
as §1

Series [20] in a line: Drug level in mouse brain at 50 mg/kg, po administered as single dose via gavage measured at 4 hrs post dose by liquid chromatography/tandem mass spectrometric analysis. In kind it is ADME, organism-based. Particulars: read-out: Drug uptake. The gist of the method: as §1

From ChEMBL document CHEMBL3992510, “Urea Derivatives of 2-Aryl-benzothiazol-5-amines: A New Class of Potential Drugs for Human African Trypanosomiasis” (J Med Chem, 2017) come the findings set out here.

What is called AUC(0-inf) is total exposure, with the tail of the curve extrapolated. A high value points to high exposure. The term Cmax denotes the maximum level reached in the sampled fluid or tissue. As usually defined, the EC50 is the concentration needed to bring the measured effect to its halfway point.

Molecule `O=C(Nc1ccc2sc(-c3ccc(F)c(F)c3)nc2c1)N1CC[C@H](F)C1` displayed a concentration at 8 h in [1] of 8.97 µM. The concentration at 6 h in series [2] turned out to be 15 µM; in series [18] it was 26.7 µM. Also, the concentration worked out at 9.1 µM in the series on Plasma [3] and 15.8 µM with Plasma [10]. For the same molecule, the concentration at 1 h in series [4] stood at 38.2 µM; in [12], 2.27 µM; in [14], 23.1 µM; in series [19] it was 27.1 µM. For the same molecule, the AUC(0-inf) was 719 µM·h in series [5], 180 µM·h in series [8], 106 µM·h in [15] and 245 µM·h in series [16]. In addition, in series [6], the concentration peaked (Cmax) at 54.8 µM. Further, the concentration at 24 h in [7] came to 0.28 µM. The selectivity ratio in series [9] and in series [17] was above 1440 throughout. The concentration at 4 h in [11] was 10.2 µM; in [20], 45.2 µM. Moreover, the remaining at 1 h, 1.5 µM in series [13] is 53%. For the same molecule, the EC50 in the series on HepG2 was above 50 µM.
